Key:
[1] = test system: MPP8–GLP interaction in 293T cells; assay: Co-immunoprecipitation of MPP8 and GLP in 293T cells; type: cell-based, human
Summary of the method: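 293T cells (parental, or MPP8 stable knockdown for the chromodomain W80A mutant) were cotransfected with Flag-MPP8 and HA-GLP (WT, K199R, K205R or K209R) for 48 h. Lysates were immunoprecipitated with 1 μg anti-HA or anti-Flag on protein-G agarose, washed with IPH containing 300 or 600 mM NaCl, and analysed by western blot. Input was 5%.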

[2] = test system: hDNMT3A–MPP8 interaction in 293T cells; assay: Co-immunoprecipitation of hDNMT3A and MPP8 in 293T cells; type: cell-based, human; details: immunoprecipitation–western
Summary of the method: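 293T cells were transfected for 48 h with Myc-hDNMT3A constructs (WT or K47R; in one setup, co-expressed with HA–GLP in GLP stable-knockdown cells). IP used 1 μg anti-Myc with protein-G agarose and three washes in IPH containing 300 or 600 mM NaCl. Western used anti-Myc/MPP8; input was 1–2%.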

B1: MPP8 W80A: cage mutant of MPP8 chromodomain, Trp80 to alanine (protein)
chain: MEQVAEGARVTAVPVSAADSTEELAEVEEGVGVVGEDNDAAARGAEAFGDSEEDGEDVFEVEKILDMKTEGGKVLYKVRAKGYTSDDDTWEPEIHLEDCKEVLLEFRKKIAENKAKAVRKDIQRLSLNNDIFEANSDSDQQSETKEDTSPKKKKKKLRQREEKSPDDLKKKKAKAGKLKDKSKPDLESSLESLVFDLRTKKRISEAKEELKESKKPKKDEVKETKELKKVKKGEIRDLKTKTREDPKENRKTKKEKFVESQVESESSVLNDSPFPEDDSEGLHSDSREEKQNTKSARERAGQDMGLEHGFEKPLDSAMSAEEDTDVRGRRKKKTPRKAEDTRENRKLENKNAFLEKKTVPKKQRNQDRSKSAAELEKLMPVSAQTPKGRRLSGEERGLWSTDSAEEDKETKRNESKEKYQKRHDSDKEEKGRKEPKGLKTLKEIRNAFDLFKLTPEEKNDVSENNRKREEIPLDFKTIDDHKTKENKQSLKERRNTRDETDTWAYIAAEGDQEVLDSVCQADENSDGRQQILSLGMDLQLEWMKLEDFQKHLDGKDENFAATDAIPSNVLRDAVKNGDYITVKVALNSNEEYNLDQEDSSGMTLVMLAAAGGQDDLLRLLITKGAKVNGRQKNGTTALIHAAEKNFLTTVAILLEAGAFVNVQQSNGETALMKACKRGNSDIVRLVIECGADCNILSKHQNSALHFAKQSNNVLVYDLLKNHLETLSRVAEETIKDYFEARLALLEPVFPIACHRLCEGPDFSTDFNYKPPQNIPEGSGILLFIFHANFLGKEVIARLCGPCSVQAVVLNDKFQLPVFLDSHFVYSFSPVAGPNKLFIRLTEAPSAKVKLLIGAYRVQLQ
modifications: left off: Flag, end not stated, kept
Question: For B1, which “MPP8–GLP interaction in cells” value [1] is on record?
Answer: abrogates MPP8–GLP interaction in cells

Question: What about the “interaction of hDNMT3A with MPP8 in cells” value [2] of the same molecule?
Answer: abrogate binding to hDNMT3a

Source: paper PMC3286832 (Nature Communications, 2011)
